A selection: hits, their analogues and other compounds. The true share with any hit is near 2.1%.
CHRM1 antagonist: human M1 muscarinic receptor antagonists, primary screen, CHO-K1 cells, Fluo-8 calcium fluorescence, 1536-well; Muscarinic acetylcholine receptor M1 (Homo sapiens), P11229; CHO-K1 hM1, ACh EC80 antagonist; inhibition, % at 3 µM; actives 1.3% (n = 360,000); AID 588852, 2011;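 active = percent inhibition above its own plate's cutoff, namely the mean of that plate's compound wells plus 3 SD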;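 also: peak over basal fluorescence ratio during 140 s after agonist addition; 0% = ACh EC80 plus DMSO and 100% = DMSO alone without agonist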
Target sequence (P11229 whole entry, looked up): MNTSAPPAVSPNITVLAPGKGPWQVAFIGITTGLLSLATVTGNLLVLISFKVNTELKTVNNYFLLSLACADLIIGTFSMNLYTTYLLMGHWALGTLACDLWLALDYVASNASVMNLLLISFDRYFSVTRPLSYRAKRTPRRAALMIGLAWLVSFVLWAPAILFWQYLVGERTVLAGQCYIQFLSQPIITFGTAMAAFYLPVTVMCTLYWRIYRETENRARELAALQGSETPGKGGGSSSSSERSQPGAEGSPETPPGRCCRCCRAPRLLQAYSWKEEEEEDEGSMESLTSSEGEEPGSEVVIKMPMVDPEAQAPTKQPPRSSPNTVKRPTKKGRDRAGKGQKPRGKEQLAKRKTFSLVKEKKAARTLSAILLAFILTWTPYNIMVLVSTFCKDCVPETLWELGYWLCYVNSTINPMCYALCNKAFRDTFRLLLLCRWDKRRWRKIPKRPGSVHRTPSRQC
CHRM1 PAM: human M1 muscarinic receptor positive allosteric modulators, primary screen, CHO-K1 cells, Fluo-8 calcium fluorescence, 1536-well; Muscarinic acetylcholine receptor M1 (Homo sapiens), P11229; CHO-K1 hM1, ACh EC20; 0% = ACh EC20, 100% = maximal ACh; activation, % at 3 µM; actives 0.088% (n = 360,000); AID 588819, 2011; in the data active = activation above about 19%, passing the limit was not always enough
M5 antag: human M5 muscarinic receptor antagonists, primary screen, CHO cells, Fluo-8 calcium fluorescence | CHO-hM5 cells, ACh EC80 | Muscarinic acetylcholine receptor M5 (Homo sapiens), P08912 | inhibition, % at 3 µM | actives 0.59% (n = 360,000) | AID 624040, 2012;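 active = inhibition above a per-plate cutoff, the mean of that plate's test compounds plus 3 SD, cut at about 27% in these data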;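 also: 0% = acetylcholine EC80 with DMSO and 100% = DMSO without agonist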
CHRM1 agonist: human M1 muscarinic receptor agonists, primary screen, Fluo-8 calcium fluorescence, CHO-K1 cells, HTS; activation, % at 3 µM; CHO-K1 hM1, agonist mode; 0% DMSO, 100% acetylcholine EC100; Muscarinic acetylcholine receptor M1 (Homo sapiens), P11229; actives 0.33% (n = 360,000); AID 588814, 2011;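 active = activation above the run's mean compound activation plus 3 SD, cut at about 16% in these data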;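 also: peak over basal fluorescence ratio within a 140 s kinetic read after compound addition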
M5 PAM: human M5 muscarinic receptor positive allosteric modulators, primary screen, CHO-K1 cells, Fluo-8 calcium fluorescence | actives 0.3% (n = 360,000) | activation, % at 3 µM | Muscarinic acetylcholine receptor M5 (Homo sapiens), P08912 | CHO-K1 hM5, ACh EC20 PAM; 0% = ACh EC20, 100% = ACh EC100 | AID 624038, 2012;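 active = activation above the run cutoff, the mean activation of all test compounds plus 3 SD, cut at about 18% in these data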
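system = human M5 receptor in CHO-K1 cells | reagent = EC20 acetylcholine as agonist stimulus | compound dosing = single-point, 3 µM nominal | incubation = Fluo-8 loading 80 min at 37 °C plus 30 min room temperature | detection = Fluo-8 calcium dye fluorescence, kinetic read | benchmarks = low control EC20 acetylcholine (0%), high control EC100 acetylcholine (100%)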
CHRM5 agonist: human M5 muscarinic receptor agonists, primary screen, CHO-K1 cells, Fluo-8 calcium fluorescence; activation, % at 3 µM; CHO-K1 hM5 cells; 0% DMSO wells, 100% maximal acetylcholine response; AID 624037, 2012; actives 0.19% (n = 360,000);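 active = activation above the run's mean over test compounds plus 3 SD, cut at about 23% in these data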;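 also: signal is peak over basal fluorescence ratio across the kinetic read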
An asterisk follows results filed as active.

SMILES	CHRM1 antagonist	CHRM1 PAM	M5 antag	CHRM1 agonist	M5 PAM	CHRM5 agonist
COc1ccc(C(CNC(=O)c2ccc(-c3ccccc3Cl)o2)N2CCOCC2)cc1 (configuration not stated)	7	-6	-1	3	12	5
CN(C)C/C=C/C(=O)Nc1cccc(-c2c[nH]c3ncnc(Oc4ccc(NC(=O)CC(=O)Nc5ccc(F)cc5)cc4F)c23)c1	-5	9	-1	-9	2	-1
O=C(CC(c1ccc(F)cc1)c1ccco1)N1CCOCC1 (configuration not stated)	13	28*	3	-3	3	-3
O=S(=O)(NCCC1=CCCCC1)c1cccc(S(=O)(=O)N2CCOCC2)c1	-7	3	6	-1	-5	3
CC(=O)Nc1ccc(NC(=O)COC(=O)c2c3c(nc4ccccc24)CCN(Cc2ccccc2)C3)cc1	45*	-23	24	3	-18	1
CCn1c(CC(C)C)n[nH]c1=S	4	5	4	-4	-7	0
COc1ccc(-n2nc(C(=O)NCC(=O)N3CCOCC3)c3ccccc3c2=O)cc1OC	-6	3	8	-3	0	0
CC1CCC(NC(=O)C2COc3ccccc3O2)CC1 (configuration not stated)	-5	2	6	-6	5	-5
O=C(NCc1ccccc1Cl)C(=O)c1cn(CC(=O)N2CCOCC2)c2ccccc12	-15	15	20	3	23*	13
COc1cccc(-c2cc(C(=O)N3CC4(C)CC3CC(C)(C)C4)no2)c1 (configuration not stated)	-9	1	-10	-8	3	-3
CCOc1ccc(S(=O)(=O)N2CCN(C(=O)c3cc(C4CC4)nn3-c3ccccc3)CC2)cc1	69*	-26	7	-7	-27	-8
Cc1ccc(C(=O)NCC(c2ccc(F)cc2)N2CCOCC2)cc1 (configuration not stated)	-8	4	14	-3	-5	2
CC1(C(=O)NS(=O)(=O)c2ccc(F)cc2F)CCN1C(=O)C1CCCCC1 (configuration not stated)	-13	7	-1	0	-3	1
Cc1ccc(S(=O)(=O)N(C)C)cc1-n1c(SCC(=O)Nc2ccccc2)nc2ccccc2c1=O	-6	2	-1	-3	1	3
COc1ccc(N2CCN(S(=O)(=O)c3ccc(OC)cc3)CC2)cc1	-3	5	6	-4	-4	2
O=C(NCc1ccccc1)C1CCN(S(=O)(=O)c2cc([N+](=O)[O-])ccc2Cl)CC1	-7	6	7	-5	-2	3
COc1ccc(C2=CC(=O)CC(c3ccc(OC)cc3)C2)cc1 (configuration not stated)	-4	2	29*	-2	-14	-7
CN(C)c1cc[n+](CC(=O)Nc2ccc(Cl)cc2)cc1	-8	10	-2	-9	0	-8
C[C@@H](NC(=O)c1nc[nH]c1C(=O)OCc1ccccc1)c1ccccc1	12	-9	20	-5	-4	2
CCCOc1cccc(C(=O)N/N=C/c2coc3ccccc3c2=O)c1	30*	1	6	0	-6	0
CN(C(=O)CN1C(=O)S/C(=C\c2ccccc2)C1=O)C1CCS(=O)(=O)C1 (configuration not stated)	-17	9	-1	-6	4	0
CN1CCCC(CC2Oc3ccccc3Sc3ccccc32)C1 (configuration not stated)	99*	-24	54*	-9	-18	-5
O=C(OCCN1CCCCC1)C1(c2ccccc2)CCCC1	100*	-38	99*	-15	-18	-11
